Hits are enriched below; roughly 8.2% of the tested compounds scored in any of these assays.
SF-1 act: activates the human nuclear receptor SF-1. CHO-K1 Gal4-SF-1 LBD luciferase reporter; % increase over DMSO SF-1-specific signal. activation, % at 10 µM. hit rate 1.9% among 65,000. AID 522. Q13285;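 active = activation above the mean activation of all tested compounds plus 3 SD, cut at about 50% in these data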
Target sequence (Q13285 whole entry, looked up, the tested form may be a part): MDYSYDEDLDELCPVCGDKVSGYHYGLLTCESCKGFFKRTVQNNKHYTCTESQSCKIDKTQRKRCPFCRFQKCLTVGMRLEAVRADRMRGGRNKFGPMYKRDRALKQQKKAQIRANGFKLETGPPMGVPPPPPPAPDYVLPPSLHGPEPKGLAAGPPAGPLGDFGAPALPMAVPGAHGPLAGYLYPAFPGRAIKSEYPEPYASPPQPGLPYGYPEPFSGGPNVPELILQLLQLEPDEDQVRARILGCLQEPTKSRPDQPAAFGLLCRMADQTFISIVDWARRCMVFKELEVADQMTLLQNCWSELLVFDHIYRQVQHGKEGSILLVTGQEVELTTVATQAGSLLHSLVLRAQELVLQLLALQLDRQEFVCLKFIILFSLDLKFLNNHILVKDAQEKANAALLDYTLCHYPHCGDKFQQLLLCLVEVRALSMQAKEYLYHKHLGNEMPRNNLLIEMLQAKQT
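Test system: CHO-K1 cells co-transfected with Gal4 DBD–human SF-1 LBD, 5xGal4 luciferase reporter. Quantity: 4,000 cells per well. Compound: 10 µM only. Incubation: compound added 1 h post-seeding, 20 h exposure at 37 °C, 5% CO2. Detection: SteadyLite luciferase luminescence. Replication: one test per compound.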
M1 antag: antagonists of rat M1 muscarinic receptor. CHO-M1 cells, Fluo-4 calcium, ACh EC80 antagonist mode; active compounds read low. P08482. hit rate 3.4% among 64,000. B-score at 10 µM;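 active = calcium fluorescence response, raw or row-and-column corrected B-score, differing from the plate sample mean either way at a set confidence level, mostly lower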
RORA act: activators of human nuclear receptor RORA | CHO-K1 Gal4-RORA LBD luciferase reporter, luminescence; percent increase over mock-subtracted basal signal | activation, % at 10 µM | hit rate 1.5% among 65,000 | AID 560;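 active = activation above the mean of all tested compounds plus 3 SD, cut at about 49% in these data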;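 also: 0% = DMSO-treated RORA cells and 100% = added signal equal to DMSO minus mock-transfected cells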
D1 allo mod: D1 dopamine receptor (human) allosteric modulation. HEK293 D1, CRE-luciferase, dopamine EC30 potentiation; actives deviate in either direction. B-score at 10 µM. hit rate 5.9% among 58,000;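 active = luminescence count or its row- and column-corrected plate score outside the 99.7% band of the plate's sample wells, on either side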
HePTP inhibitor: inhibitors of human HePTP phosphatase; AID 521; hit rate 0.64% among 110,000; recombinant HePTP phosphatase activity, OD absorbance; P35236; inhibition, % at 20 µM; in the data active = inhibition above about 50%;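 also: plate controls were vehicle for no effect and reference inhibitor for full effect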
M1 agonist: agonists of M1 muscarinic receptor; CHO-M1 cells, Fluo-4 calcium fluorescence, agonist mode; active compounds read high; B-score at 10 µM; hit rate 3% among 64,000;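 active = fluorescence rise, raw or as B-score row- and column-corrected plate score, outside the 99.7% band of its plate's samples, either direction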
D1 mod confirm: confirmation of human D1 dopamine receptor allosteric modulators; shares compounds with D1 allo mod; HEK293 D1 CRE-luciferase, dopamine EC30 potentiation; active compounds read high; luminescence at 10 µM; hit rate 88% among 2,200; AID 642;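 active = luminescence in either of two replicates above the same-plate mean plus 3 SD of the low-dose dopamine control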
D1 ag no DA: D1 (human) signaling in absence of dopamine; shares compounds with D1 allo mod; hit rate 0.8% among 1,900; AID 646; HEK293 D1 CRE-luciferase, luminescence, no dopamine; active compounds read high; luminescence at 10 µM; in the data active = luminescence above about 3900
Isoprot counter: isoproterenol response counter-screen activity for D1 modulators; shares compounds with D1 allo mod; hit rate 63% among 2,200; calls only at 10 µM; AID 647; HEK293 D1 CRE-luciferase, isoproterenol EC30 counter-screen;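 active = luminescence in either replicate above plate mean of wells with a partly effective reference agonist dose plus 3 SD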;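 also: isoproterenol raises cAMP through native beta-adrenoceptor Gs so signal bypasses D1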
* hit, by the source's call; i = inactive; / = no result given; + = active, no number.

SMILES | SF-1 act | M1 antag | RORA act | D1 allo mod | HePTP inhibitor | M1 agonist | D1 mod confirm | D1 ag no DA | Isoprot counter
Cc1cc(NC(=O)CSc2nc(-c3ccccc3)c(C#N)c(=O)[nH]2)no1 | -6.8 | 0.473 | -18.5 | 1.08 | 12.9 | -0.223 | / | / | /
Cc1ccc(N2CC(C(=O)Nc3ccccc3)CC2=O)cc1 (stereo not drawn) | / | / | / | / | -7.0 | / | / | / | /
Cc1nc(NC(=O)C2CC2)sc1C(=O)N1CCCCC1 | 2.8 | 0.0784 | -13.8 | 0.714 | 4.4 | 1.68 | / | / | /
CC(C)n1c(SCC(=O)Nc2ccc3c(c2)OCO3)nc2c1c(=O)n(C)c(=O)n2C | -1.8 | -0.0964 | 38.3 | 9.12* | 0.3 | 0.594 | 7904* | 1376 | +
COc1ccccc1N1CCN(S(C)(=O)=O)CC1 | / | / | / | / | -6.1 | / | / | / | /
CCCCC(=O)Nc1ccc(C(=O)N2CCCC(C(=O)OCC)C2)cc1 (stereo not drawn) | 16.1 | -0.683 | 2.5 | -0.782 | 8.3 | -0.167 | / | / | /
NC(=O)CCC(NC(=O)C(c1ccccc1)c1ccccc1)C(=O)O (stereo not drawn) | / | / | / | / | 5.5 | / | / | / | /
CCOc1ccccc1C1C(C#N)=C(N)Oc2n[nH]c(CC)c21 (stereo not drawn) | -5.4 | 0.943 | -17.3 | 1.13 | 9.2 | 0.345 | / | / | /
CCCCOc1cc(C)nc(NCc2ccccc2)n1 | 15.0 | -0.232 | -17.4 | 9.95* | -1.1 | 0.993 | 5728* | 1592 | i
Clc1ccccc1-c1nnc2sc(-c3cccs3)nn12 | -25.4 | -0.0516 | -10.4 | 10.7* | 5.3 | -0.0913 | 14324* | 1788 | +
COc1ccccc1N1CCN(CC(O)COc2cccc3ccccc23)CC1 (stereo not drawn) | -44.1 | -0.936 | -27.3 | -1.67 | 8.1 | 0.0154 | / | / | /
Cc1ccc(C(=O)Nc2ccc(N3CCOCC3)c(Cl)c2)cc1C | / | / | / | / | 5.5 | / | / | / | /
COc1ccc(CN2CCCCC2C(=O)Nc2ccc(OC)c(OC)c2)cc1OC (stereo not drawn) | -6.6 | 0.761 | -27.8 | 7.19* | -1.1 | 0.0212 | 14900* | 1604 | +
COc1ccccc1-c1noc(-c2ccncc2)n1 | 35.5 | 4.15e-05 | 37.1 | -0.125 | 9.5 | 0.478 | / | / | /
COC(=S)N/C(=N/S(=O)(=O)c1ccc(Cl)cc1)c1ccccc1 | / | / | / | / | 7.1 | / | / | / | /
CCOC(=O)c1c(C)[nH]c(C(=O)COC(=O)c2cnc(C)cn2)c1C | -0.5 | -1.05 | -2.1 | 0.746 | 1.3 | -0.956 | / | / | /
Cc1nnc2ccc(N3CCN(C(=O)c4ccccc4)CC3)nn12 | -13.8 | -0.963 | 6.6 | -0.427 | -4.2 | -0.692 | / | / | /
CCOC(=O)c1sc(NC(=O)CSc2nnc3c4ccccc4n(CC)c3n2)nc1C | / | -0.257 | / | -0.454 | -12.2 | -1.08 | / | / | /
O=C(Nc1ncccn1)C1CCCN1S(=O)(=O)c1ccc(Cl)c(Cl)c1 (stereo not drawn) | 11.3 | 0.808 | 7.9 | -0.699 | 5.5 | 0.165 | / | / | /
O=C(NCCCN1CCOCC1)c1cccc(Cl)c1 | / | / | / | / | -1.0 | / | / | / | /
COc1cccc(C2c3c(oc4ccc(F)cc4c3=O)C(=O)N2CCCN2CCOCC2)c1 (stereo not drawn) | 10.5 | 0.0762 | -10.7 | 3.76* | 2.6 | 0.491 | 6980 | 1496 | i
CCc1nc(N)c(C#N)c(-c2ccc(OC)c(OC)c2)c1C | 4.8 | 0.0845 | -5.6 | 6.72* | -8.3 | -0.00216 | 11376* | 1860 | +
Cc1ccc(-c2cc3nc4c(c(=O)n3[nH]2)SCC4)cc1 | / | / | / | / | 5.2 | / | / | / | /
CCc1nn(CCCC(=O)N2CCc3ccccc3C2)c(=O)c2cc3occc3n12 | 2.8 | -0.0304 | -3.2 | 2.87* | -5.4 | 2.39 | 10688* | 1800 | i
CCOc1cc(C(=O)Nc2nnc(C)s2)cc(OCC)c1OCC | -10.6 | -1.05 | 6.6 | 0.537 | 5.1 | -0.699 | / | / | /
SMILES | SF-1 act | M1 antag | RORA act | D1 allo mod | HePTP inhibitor | M1 agonist | D1 mod confirm | D1 ag no DA | Isoprot counter
CCOC(=O)C1CCN(C(=O)CN(C)S(=O)(=O)c2cc(C)ccc2OC)CC1 | 4.5 | -0.157 | -16.0 | -0.00105 | 10.8 | 0 | / | / | /
CCOC(=O)C(CCSC)NC(=O)CN (stereo not drawn) | -4.7 | -0.146 | -8.3 | 4.76* | -1.4 | -0.0217 | 6764 | 1616 | i
COC(=O)CSc1nnc(-c2cccs2)n1-c1ccc(Cl)cc1 | 6.6 | 0.00916 | 2.1 | 2.83* | 6.8 | 0.639 | 9056* | / | +
Cc1c(C(=O)NCc2ccccc2)oc2ccc(S(=O)(=O)N3CCCC3)cc12 | 16.6 | 0.521 | -3.8 | 10.6* | -4.7 | -0.753 | 21124* | 1628 | +
O=C1C(C2=C(O)c3ccccc3C2=O)=Nc2ccccc21 | 1.4 | -0.517 | 0.2 | -0.783 | 13.2 | -0.0142 | / | / | /
c1ccc(-c2n[nH]nc2-c2ccccc2)cc1 | 4.9 | -0.0466 | -21.0 | 16.9* | / | 0.993 | 18456* | / | +
CCOC(=O)N1CCN(C/C(C)=C/c2ccccc2)CC1 | -11.5 | -1.8 | 11.4 | -0.00632 | 6.3 | -0.944 | / | / | /
CSc1oc(-c2ccco2)nc1S(=O)(=O)c1ccc(F)cc1 | -13.6 | -0.495 | -19.8 | 3.43* | -3.0 | 1.24 | 11924* | 1676 | i
O=C(c1ccccc1)N1CCn2c(nc3ccccc32)C1 | 2.2 | 0.0139 | -15.4 | -0.575 | 0.6 | -0.829 | / | / | /
Cc1nnc(NC(=O)C2CCCO2)s1 (stereo not drawn) | -11.2 | -0.181 | -8.7 | / | 2.4 | -0.455 | / | / | /
CCc1ccc(C(=O)CSc2n[nH]c(C)n2)cc1 | 22.0 | 0.143 | 10.9 | -0.216 | -3.3 | 0.191 | / | / | /
CC(=O)N(C1=C(N2CCCCC2)C(=O)c2ccccc2C1=O)c1ccc(C)cc1 | / | / | / | / | 1.0 | / | / | / | /
CCOC(=O)c1c(-c2ccncc2)csc1N | -7.1 | 0.0982 | 9.4 | 6.76* | 16.7 | -0.11 | 14984* | 1720 | i
CSc1ccc(-c2nc(CSCC(=O)N3CCOCC3)c(C)o2)cc1 | 8.3 | 0.322 | -2.4 | 26.3* | 6.3 | -2.59 | 5664 | 1536 | i
Cc1cc(C(=O)Nc2ccc(S(=O)(=O)Nc3onc(C)c3C)cc2)c(C)o1 | 11.0 | 0.891 | 1.5 | 2.93* | 4.0 | 0 | 8272* | 1556 | +
CC1(C)CC(=O)C2=C(C1)NC1=C(C(=O)CC(C)(C)C1)C2c1ccc2c(c1)OCO2 | / | / | / | / | 7.6 | / | / | / | /
N#Cc1c2c(c(NCCCN3CCOCC3)n3c1nc1ccccc13)CCC2 | 17.4 | -1.06 | 3.8 | 0.00909 | 8.9 | -0.237 | / | / | /
Cc1ccc(Cn2nnc3c(=O)n(CC(=O)OCc4ccccc4)cnc32)cc1 | 3.1 | 0.581 | -8.6 | -0.843 | / | 0.376 | / | / | /
COc1ccc(-c2cc(C(=O)N3CCc4ccccc4C3)no2)cc1OC | 16.3 | -1.27 | 7.1 | 4.63* | -11.9 | -0.699 | 10752* | 1528 | +
COc1ccc(-c2nnc3sc(C4CCCCC4)nn23)cc1OC | -8.4 | 0.234 | 1.9 | 15.4* | -0.1 | 0.382 | 20172* | / | +

High-throughput results deposited in PubChem by several laboratories.
